The record followed here is ChEMBL document CHEMBL4011632, “Design, Synthesis, and Evaluation of Thiazolidine-2,4-dione Derivatives as a Novel Class of Glutaminase Inhibitors” (J Med Chem, 2017).

The target of series [1] is T1, Glutaminase liver isoform, mitochondrial (Homo sapiens) (UniProt Q9UI32).
T1 sequence (whole entry): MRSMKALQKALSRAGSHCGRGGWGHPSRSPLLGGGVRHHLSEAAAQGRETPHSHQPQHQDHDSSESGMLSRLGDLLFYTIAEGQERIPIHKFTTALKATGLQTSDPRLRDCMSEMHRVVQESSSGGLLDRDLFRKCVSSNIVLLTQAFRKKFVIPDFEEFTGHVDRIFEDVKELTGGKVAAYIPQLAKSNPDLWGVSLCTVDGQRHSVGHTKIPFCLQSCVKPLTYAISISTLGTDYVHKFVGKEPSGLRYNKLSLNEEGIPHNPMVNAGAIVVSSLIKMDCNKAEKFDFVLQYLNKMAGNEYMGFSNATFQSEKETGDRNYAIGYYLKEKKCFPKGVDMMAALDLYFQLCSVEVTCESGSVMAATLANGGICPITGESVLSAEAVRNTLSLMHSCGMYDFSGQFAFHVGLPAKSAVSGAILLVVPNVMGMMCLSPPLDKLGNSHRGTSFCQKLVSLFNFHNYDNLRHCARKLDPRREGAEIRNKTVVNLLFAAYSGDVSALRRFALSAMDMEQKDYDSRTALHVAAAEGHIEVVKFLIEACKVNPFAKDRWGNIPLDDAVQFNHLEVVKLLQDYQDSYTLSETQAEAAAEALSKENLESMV
In words: Inhibition of human GLS2 in GLS1 deficient human Aspc-1 cells assessed as decrease in cellular glutamate production at 3.13 to 100 uM after 4 hrs by amplex red glutamic acid assay. An outline of the steps: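 GLS-knockout AsPC-1 cells made with GLS-KO ZFN mRNA, single-cell cloned, and grown in glutamine-free RPMI 1640 with 10% FBS. Cells seeded at 30 000/well and grown 24 h at 37 °C. Treated 4 h with 1% DMSO vehicle or 3.13−100 μM inhibitor, washed with PBS, and lysed in NP-40 buffer (4 °C, 20 min). Lysate glutamate measured by Amplex Red. Three independent experiments in duplicate.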

The nature of series [2]: AUC (0 to infinity) in Sprague-Dawley rat at 2 mg/kg, iv by HPLC-MS analysis. The note with it: in vivo. It counts as ADME, organism-based. Further details: dose 2 mg/kg, route intravenous, time infinity. An outline of the steps:
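Male rats (330−380 g, 9−10 weeks old), jugular-vein cannulated 1 day before dosing, n = 3. Dosed iv in DMA/PEG400 (20%/80%, v/v) or po in 1% CMC/0.5% Tween-80. Blood (100 μL) drawn at 0, 2 min, 5 min (iv only), 15 and 30 min, and 1, 2, 4, 6, 8 and 24 h. Plasma measured by LC-MS/MS; parameters from noncompartmental analysis.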

Active and inactive are the calls of the source. The calls are words filed in the database; no cut-off is given here.

For the compound `O=C1NC(=O)/C(=C/c2ccc(-c3ccc(-n4c(-c5cccs5)cc(/C=C5\SC(=O)NC5=O)c4-c4cccs4)cc3)cc2)S1`, the inhibition result in series [1] is “Active”. Besides, the area under the curve AUC(0-inf) – broadly, total exposure, with the tail of the curve extrapolated – in series [2] stood at 43600 ng·h/mL.
